Assay outcomes deposited in PubChem BioAssay by several laboratories.
Hits are enriched below; roughly 1.7% of the tested compounds scored in any of these assays.
Vif inh = HIV Vif self-association inhibitors, primary screen, imaging, HEK293T, single point | inhibition, % at 7.49 µM | AID 602346, 2012 | HEK293T cells, Vif self-association by quenched fluorescence, 24 h | 0.35% of 340,000 active; in the data active = inhibition above about 50%, passing the limit was not always enough; inconclusive = no clear call, values can overlap the other calls; inactive = below about 31%
Rce1 inhib = yeast Rce1p protease inhibitors, primary screen, biochemical, fluorescence, cell-free homogeneous; yeast membranes, quenched prenylated peptide cleavage fluorescence; CAAX prenyl protease 2 (Saccharomyces cerevisiae (strain ATCC 204508 / S288c)), Q03530; 0.27% of 290,000 active; calls only;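 active = fall in fluorescence gain of 50% or more versus controls, with final raw signal at or below 3038400; inconclusive = same 50% fall but final raw signal above 3038400; inactive = fall in fluorescence gain under 50%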;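 also: plate controls were neutral control wells for no effect and wells lacking membranes for full effect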
Runt-CBFb FRET = inhibitors of RUNX1 Runt–CBFb binding, primary screen, biochemical, FRET, Cerulean-Runt, Venus-CBFb, uHTS; Runt-related transcription factor 1 (Homo sapiens) + Core-binding factor subunit beta …; Cerulean-Runt/Venus-CBFb FRET ratio 530/480, 1 h; inhibition, % at 20 µM; 0.46% of 220,000 active; AID 1496, 2009;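 active = inhibition over about 50% at 20 µM in the single-dose screen, limit read from the data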;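 also: 0% = DMSO wells and 100% = excess unlabeled CBFb competitor control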
Target sequence (Q01196 whole entry, looked up): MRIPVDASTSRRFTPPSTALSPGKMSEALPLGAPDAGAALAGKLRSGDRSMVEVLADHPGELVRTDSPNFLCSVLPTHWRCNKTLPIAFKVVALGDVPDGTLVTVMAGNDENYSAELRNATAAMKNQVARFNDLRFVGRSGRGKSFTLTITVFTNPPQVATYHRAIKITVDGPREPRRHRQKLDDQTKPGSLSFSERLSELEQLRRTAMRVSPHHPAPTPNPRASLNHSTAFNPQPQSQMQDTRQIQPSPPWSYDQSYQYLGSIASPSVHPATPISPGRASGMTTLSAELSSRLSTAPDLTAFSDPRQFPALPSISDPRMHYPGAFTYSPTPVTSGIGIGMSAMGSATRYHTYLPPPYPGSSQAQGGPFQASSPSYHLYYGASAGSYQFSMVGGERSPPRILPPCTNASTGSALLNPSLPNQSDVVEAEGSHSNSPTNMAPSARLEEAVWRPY
Target sequence (Q13951 whole entry, looked up): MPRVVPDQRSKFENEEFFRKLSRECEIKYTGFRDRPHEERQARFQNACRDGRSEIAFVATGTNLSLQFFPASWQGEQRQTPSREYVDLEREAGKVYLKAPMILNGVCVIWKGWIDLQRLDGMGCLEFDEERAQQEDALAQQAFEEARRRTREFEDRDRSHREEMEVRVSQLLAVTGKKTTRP
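Doses: 20 µM compound in 1% DMSO | Material: Cerulean-labeled Runt domain protein | Amount: Each fluorescent fusion protein 100 nM | Schedule: Two 1 h room-temperature incubations shielded from light | Measured by: FRET fluorescence | Evaluation: Loss of energy transfer signal | Controls: Unlabeled CBFb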
RanGTP-Imp inh = inhibitors of RanGTP-importin-beta interaction, primary screen, biochemical, FRET, CFP-Ran, YFP-importin-beta, homogeneous. AID 2216, 2009. cell-free CFP-Ran/YFP-importin-beta FRET ratio. 1.1% of 300,000 active. inhibition, % (no concentration beside the values);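 active = more than half of the replicate wells show a fall in the fluorescence ratio signal beyond about 16%, limit read from the data, passing the limit was not always enough; inconclusive = exactly half of the replicate wells pass the set limit; inactive = fewer than half of replicates pass the limit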;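 also: 0% = DMSO wells and 100% = Ran loaded with GDP instead of GTP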
Runt-SMMHC FRET = inhibitors of RUNX1 Runt–CBFb-SMMHC binding, primary screen, biochemical, FRET, Cerulean-Runt, Venus-CBFb-SMMHC, uHTS; inhibition, % at 20 µM; Cerulean-Runt/Venus-CBFb-SMMHC FRET ratio 530/480, 1 h; 0.74% of 220,000 active; Runt-related transcription factor 1 (Homo sapiens) + Core-binding factor subunit beta …;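 active = mean inhibition across duplicate retests at 20 µM reaching about 50%, limit read from the data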;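 also: 0% = DMSO wells and 100% = wells with excess untagged CBFb-SMMHC; inhibitors lower the FRET ratio by blocking Runt binding to CBFb-SMMHC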
Numbers without * were called inactive; i = inactive; ? = inconclusive; . = no result shown; + = active, no number.

SMILES	Vif inh	Rce1 inhib	Runt-CBFb FRET	RanGTP-Imp inh	Runt-SMMHC FRET
Cn1cncc1C#Cc1ccc2c(=O)c3ccccc3oc2c1	2	.	.	.	.
CN(C)c1ccc(C2C3C(=O)NC(=O)C3ON2c2ccc(Cl)cc2)cc1 (stereo unspecified)	6	i	6	22*	2
Cc1cccc(N2CCN(C(=O)c3cc4ccccc4oc3=O)CC2)c1C	68*	i	-3	5	0
O=C(C1CCCCC1)N1CCN(C(=O)C2CCCCC2)CC1	7	i	-2	-8	0
Cc1ccc(C)n1-c1cc([N+](=O)[O-])ccc1-n1ccnc1	20	i	-2	1	-4
CCNc1cc(Cl)nc(SC)n1	12	i	-1	0	1
O=C(CSc1ccc2nnc(-c3cccnc3)n2n1)Nc1ccccc1F	8	.	.	.	.
CCn1nc(C)cc1C(=O)N1CCCC(N(C)CCc2ccc(OC)c(OC)c2)C1 (stereo unspecified)	-5	i	.	1	.
N=c1c(C(=O)NCc2ccco2)cc2c(=O)n3ccccc3nc2n1Cc1ccccc1	12	i	19	117*	58*
CCOC(=O)C1=C(CSc2nc3c(cc2C#N)CCC3)OC(N)=C(C#N)C1c1ccccc1 (stereo unspecified)	-3	.	.	12	30
Cc1ccc(NC(=O)c2sccc2C)nc1	6	i	.	2	.
C=C(C)CSc1cc(C)nc2c(-c3ccccc3)c(C)nn12	2	+	-1	1	1
COc1ccc2sc3ccccc3c(=O)c2c1	-4	i	10	95*	-20
CN1C[C@@H]2[C@@H]3C(=O)N(C)C(=O)[C@@H]3[C@](Cc3ccccc3)(C1=O)N2C(=O)c1ccc(Cl)cc1	-1	.	.	.	.
CCOc1ccc(/C=C(\C#N)C(=O)Nc2cccnc2)cc1	-2	i	0	0	1
CCc1nc2ccc(F)cc2c(C(=O)NC2CCCCC2C)c1C (stereo unspecified)	54*	i	-6	1	-6
O=[N+]([O-])c1cc([N+](=O)[O-])c2c(=Nc3ccccc3)n(-c3ccccc3)n(O)c2c1	0	i	1	0	3
COc1ccccc1CN1CCN(S(=O)(=O)c2ccc(C)cc2)CC1	-3	i	.	-2	.
O=C(CCN1CCC(c2ccc(Cl)s2)=N1)c1ccc(Cl)s1	-1	i	-9	16*	-9
C=CCOc1ccc(/C=C(\C#N)C(=O)Nc2ccccn2)cc1	-5	i	.	17*	.
COC(=O)COc1ccc(/C=N/NC(=O)CN(c2ccccc2OC)S(=O)(=O)c2ccccc2)cc1	57*	i	.	-2	.
Nc1c(C(=O)Nc2ccc(S(=O)(=O)N3CCCC3)cc2)sc2nc3ccc(OC(F)(F)F)cc3cc12	96*	i	22	-4	-60
N#C/C(=C\c1ccc(Cl)cc1)c1nc2ncccc2[nH]1	-1	i	17	36*	34
COc1ccccc1-n1nnnc1SCC(=O)N1CCCC1=O	-4	i	.	10	.
COc1ccc2[nH]cc(CCNC(=O)CC[C@H]3O[C@@H](n4cc(C)c(=O)[nH]c4=O)C[C@@H]3O)c2c1	-7	.	.	.	.
SMILES	Vif inh	Rce1 inhib	Runt-CBFb FRET	RanGTP-Imp inh	Runt-SMMHC FRET
COc1ccc(CNC(=O)c2ccc[nH]2)cc1	60*	i	2	0	-5
Cc1cccc(N2CCN(C(=O)c3cccc(N4CCCC4=O)c3)C(C)C2)c1 (stereo unspecified)	-8	i	.	2	.
Cc1ccc(NS(=O)(=O)c2ccc(NC(=O)N3CCCCC3)cc2)cc1	-6	+	.	0	.
Nc1nonc1-c1nc2ccccc2n1CC(=O)NC1CCCC1	50*	i	0	0	1
N=c1c(C(=O)NCc2ccc(F)cc2)cc2c(=O)n3ccccc3nc2n1Cc1ccco1	20	i	69*	3	.
Cn1nnnc1SCc1ccc(C(=O)Nc2ccc(Br)cc2)cc1	81*	i	8	2	7
O=C1/C(=C\c2ccccc2)CCC/C1=C/c1ccccc1	1	.	.	.	.
